A word on the inhibition: it is the change of the read-out against control, counted positive when it falls.

Several values for one entry are separate records, joined by “and”; a condition that tells them apart may be missing. Identical values can stand only once.

Results on 31 compounds are retold here after PubChem BioAssay AID652011 (Sanford-Burnham Center for Chemical Genomics, 2013).

Sequence of Endothelial PAS domain-containing protein 1 (Homo sapiens) (Q99814 whole entry, looked up, the tested form may be a part): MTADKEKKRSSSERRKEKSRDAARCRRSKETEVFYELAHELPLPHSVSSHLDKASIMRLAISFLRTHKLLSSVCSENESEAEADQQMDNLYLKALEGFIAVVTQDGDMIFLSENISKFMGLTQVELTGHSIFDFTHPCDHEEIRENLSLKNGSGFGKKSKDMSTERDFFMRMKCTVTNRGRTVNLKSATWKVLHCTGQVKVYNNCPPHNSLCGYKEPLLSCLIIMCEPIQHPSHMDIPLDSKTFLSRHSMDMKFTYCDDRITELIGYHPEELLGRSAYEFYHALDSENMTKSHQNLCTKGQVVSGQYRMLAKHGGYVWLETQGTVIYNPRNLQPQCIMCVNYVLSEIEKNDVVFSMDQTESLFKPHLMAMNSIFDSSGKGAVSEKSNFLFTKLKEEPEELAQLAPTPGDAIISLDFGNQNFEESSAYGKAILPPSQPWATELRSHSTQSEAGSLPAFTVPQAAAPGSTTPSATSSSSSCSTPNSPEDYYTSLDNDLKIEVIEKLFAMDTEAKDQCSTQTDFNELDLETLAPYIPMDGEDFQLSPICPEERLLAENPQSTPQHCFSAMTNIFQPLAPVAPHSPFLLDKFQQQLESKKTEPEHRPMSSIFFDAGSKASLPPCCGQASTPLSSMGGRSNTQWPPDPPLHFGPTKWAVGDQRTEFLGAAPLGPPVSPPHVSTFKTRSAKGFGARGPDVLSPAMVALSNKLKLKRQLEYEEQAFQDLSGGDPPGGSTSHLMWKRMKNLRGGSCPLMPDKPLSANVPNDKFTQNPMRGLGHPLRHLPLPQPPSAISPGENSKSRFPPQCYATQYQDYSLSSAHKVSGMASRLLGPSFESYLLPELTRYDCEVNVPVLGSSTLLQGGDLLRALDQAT

The target in the assay is Endothelial PAS domain-containing protein 1 (Homo sapiens) (UniProt Q99814). As to the kind of experiment: HIF-1a and HIF-2a reporter inhibitors, SAR follow-up, cell-based, luminescence, MIAPaCa-2, 786-0, panel (AID 652011). To be noted: MIAPaCa-2/PANC HIF reporter, luciferase luminescence, desferoxamine, overnight, HIF2a PANC, run 1; at 99 µM (top of the series). In a few lines: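 Reagent: Desferoxamine added before compound | Doses: Compounds from 10 mM and 0.3125 mM stocks, 1% DMSO final | Times: Overnight seeding and compound exposure, 37 °C, 5% CO2, 10-min detection | Measured by: One-Glo luciferase luminescence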
As for `CCCNC(=O)CCc1nc(-c2ccc(C(C)(C)C)cc2)no1`, the inhibition was 7.88%. Take `CCNC(=O)CCc1nc(-c2ccc(CC)cc2)no1`: the inhibition was -29.7%. On to `CC(C)(C)c1ccc(-c2noc(CCC(=O)N3CCOCC3)n2)cc1`, for which the inhibition was -33.9%. The value for `CC(C)(C)c1ccc(-c2noc(CCC(=O)Nc3cccnc3)n2)cc1` was 118%; that for `O=C(O)CCc1nc(-c2ccccc2)no1` was 25.2%; that for `CCc1ccc(-c2noc(CCC(=O)NC3CC3)n2)cc1` was -19.4%. On to `CCNC(=O)CCc1nc(-c2ccc(C(C)(C)C)cc2)no1`, for which the inhibition was 17.6% and 9.6%. Regarding `CC(C)c1ccc(-c2noc(CCC(=O)NC3CC3)n2)cc1`, the inhibition is -39.8%.

Regarding `CC(C)(C)c1ccc(-c2noc(CCC(=O)NCC3CCCO3)n2)cc1` (stereo unspecified), the inhibition is 53.5%.

Take `C=CCNC(=O)CCc1nc(-c2ccc(C(C)(C)C)cc2)no1`: the inhibition is 56.7%. The value for `CCNC(=O)CCc1nc(-c2ccc(C(C)C)cc2)no1` was -50.6%; that for `CC(C)(C)c1ccc(-c2noc(CCC(=O)O)n2)cc1` was 119%. As for `COc1cccc(NC(=O)CCc2nc(-c3ccc(C(C)(C)C)cc3)no2)c1`, the inhibition came out at 118%.

Regarding `CNC(=O)CCc1nc(-c2ccc(C(C)(C)C)cc2)no1`, the inhibition was determined as 65.3%. The value for `CCCCc1ccc(-c2noc(CCC(=O)NC3CC3)n2)cc1` was -40.8%; that for `CC(C)(C)c1ccc(-c2noc(CCC(=O)NC3CCCCC3)n2)cc1` was 93.4%.

On to `CCc1ccc(-c2noc(CCC(=O)NC(C)(C)C)n2)cc1`, for which the inhibition was -42.9%. On to `CNC(=O)CCc1nc(-c2ccc(OC)cc2)no1`, for which the inhibition was found to be 36.2%. For `CCNC(=O)CCc1nc(-c2cccc(F)c2)no1`, the inhibition came to 19.4%. Consider `COc1ccccc1NC(=O)CCc1nc(-c2ccc(C(C)(C)C)cc2)no1`, for which the inhibition came out at 115%. Consider `CC(C)(C)c1ccc(-c2noc(CCC(=O)NCc3ccco3)n2)cc1`, for which the inhibition is 86.1% and 78.5%.

`O=C(CCc1nc(-c2ccccc2)no1)NC1CC1`: the inhibition came out at 66%.

As for `CCCCc1ccc(-c2noc(CCC(=O)NC(C)(C)C)n2)cc1`, the inhibition amounted to 62.8%. As for `CCOc1ccc(-c2noc(CCC(=O)O)n2)cc1`, the inhibition amounted to 109%. Regarding `CCNC(=O)CCc1nc(-c2ccccc2C)no1`, the inhibition came out at 27.8%. The value for `COC(=O)CCc1nc(-c2ccc(C(C)(C)C)cc2)no1` was 123%; that for `CCNC(=O)CCc1nc(-c2c(Cl)cccc2Cl)no1` was 53.6%; that for `CCOc1ccc(-c2noc(CCC(=O)NC)n2)cc1` was 112%.

Regarding `CNC(=O)CCc1nc(-c2ccc(C(C)C)cc2)no1`, the inhibition turned out to be 24%. Regarding `CC(C)(C)NC(=O)CCc1nc(-c2ccccc2)no1`, the inhibition was determined as 35.7%. Turning to `CC(C)(C)c1ccc(-c2noc(CCC(=O)N3CCCCC3)n2)cc1`, the inhibition was 103%.
